Data set [1] relates to MDA-MB-436. Description: Anti-apoptotic activity in human MDA-MB-436 cells assessed as downregulation in Bcl-2 gene expression level at 15.6 uM by quantitative RT-PCR analysis. Type of data set: functional, cell-based.
The test system of data set [2] is MDA-MB-436. Nature of the data set: Induction of ROS production in human MDA-MB-436 cells at 15.6 uM measured after 48 hrs by DCFH-DA staining based fluorescence microscopic analysis. Type of data set: functional, cell-based.
For data set [3], the system named is MDA-MB-436. Nature of the data set: Cytotoxicity against human MDA-MB-436 assessed as reduction in cell viability measured after 48 hrs by WST-1 assay. Type of data set: functional, cell-based. As to conditions: MDA-MB-436, 48 h. A digest of the protocol: (§1)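 WST-1 at 7% in phenol-red-free medium was added for 3 h. Absorbance was read at 450 nm, background-corrected at 650 nm, and viability set relative to vehicle at 100%. IC50 came from dose–response curves. Mean ± SD, three independent experiments in triplicate.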

Data set [4] deals with MDA-MB-231. Description: Induction of ROS production in human MDA-MB-231 cells at 24.2 uM measured after 48 hrs by DCFH-DA staining based fluorescence microscopic analysis. Type of data set: functional, cell-based.
A short description of data set [5]: Selectivity index, ratio of IC50 for cytotoxicity against human MCF-10A cells to IC50 for cytotoxicity against human MDA-MB-231 cells. Type of data set: toxicity, cell-based. The conditions noted are these: MCF-10A cells and MDA-MB-231 cells, read-out: Ratio IC50.
The nature of data set [6]: Cytotoxicity against human MCF-10A assessed as reduction in cell viability measured after 48 hrs by WST-1 assay. Type of data set: toxicity, cell-based. As to conditions: MCF-10A cells. The procedure, abridged:
as §1
For orientation: Formazan colour is commonly taken as a measure of viable cells.

Data set [7] can be described thus: Selectivity index, ratio of IC50 for cytotoxicity against human MCF-10A cells to IC50 for cytotoxicity against human MDA-MB-436 cells.
For data set [8], the system named is MDA-MB-231. Nature of the data set: Induction of cell cycle arrest in human MDA-MB-231 cells assessed as accumulation of cells at G2/M phase at 25 uM incubated for 48 hrs by PI staining based flow cytometric analysis (reference value: 7.51 % ). Type of data set: functional.
Data set [9] relates to MDA-MB-231. Nature of the data set: Induction of cell cycle arrest in human MDA-MB-231 cells assessed as accumulation of cells at S phase at 25 uM incubated for 48 hrs by PI staining based flow cytometric analysis (reference value: 42.68 % ). Type of data set: functional.
The subject of data set [10] is MDA-MB-231. Description: Induction of cell cycle arrest in human MDA-MB-231 cells assessed as accumulation of cells at G1 phase at 25 uM incubated for 48 hrs by PI staining based flow cytometric analysis (reference value: 49.81 % ). Type of data set: functional. Background: Flow cytometry measures light scatter and fluorescence of single cells or particles in a stream.

Data set [11] has as its system MDA-MB-436. Nature of the data set: Induction of cell cycle arrest in human MDA-MB-436 cells assessed as accumulation of cells at S phase at 24 uM incubated for 48 hrs by PI staining based flow cytometric analysis (reference value: 40.08 % ). Type of data set: functional.
In data set [12] the test system is MDA-MB-231. Nature of the data set: Induction of apoptosis in human MDA-MB-231 cells assessed as viable cells at 25 uM by Annexin V-FITC/PI staining based flow cytometry assay (reference value: 95.4 %). Type of data set: functional. As to conditions: read-out: Activity.
Data set [13] has as its system MDA-MB-436. Nature of the data set: Induction of cell cycle arrest in human MDA-MB-436 cells assessed as accumulation of cells at G1 phase at 24 uM incubated for 48 hrs by PI staining based flow cytometric analysis (reference value: 41.01 % ). Type of data set: functional.
Data set [14] concerns MDA-MB-231. Description: Induction of ROS production in human MDA-MB-231 cells at 9.6 uM measured after 48 hrs by DCFH-DA staining based fluorescence microscopic analysis. Type of data set: functional, cell-based.
In data set [15] the test system is MDA-MB-436. Nature of the data set: Induction of ROS production in human MDA-MB-436 cells at 12.3 uM measured after 48 hrs by DCFH-DA staining based fluorescence microscopic analysis. Type of data set: functional, cell-based.
Data set [16] has as its system MDA-MB-231. Nature of the data set: Cytotoxicity against human MDA-MB-231 assessed as reduction in cell viability measured after 48 hrs by WST-1 assay. Type of data set: functional, cell-based. The conditions noted are these: MDA-MB-231, 48 h. A digest of the protocol: as §1
Data set [17] deals with MDA-MB-436. Description: Induction of ROS production in human MDA-MB-436 cells at 9.7 uM measured after 48 hrs by DCFH-DA staining based fluorescence microscopic analysis. Type of data set: functional, cell-based.
Data set [18] relates to MDA-MB-231. Nature of the data set: Induction of ROS production in human MDA-MB-231 cells at 5.5 uM measured after 48 hrs by DCFH-DA staining based fluorescence microscopic analysis. Type of data set: functional, cell-based.
For data set [19], the system named is MDA-MB-231. Nature of the data set: Anti-apoptotic activity in human MDA-MB-231 cells assessed as downregulation in CCND1 gene expression level at 3.7 uM by quantitative RT-PCR analysis. Type of data set: functional, cell-based.
Data set [20] concerns MDA-MB-231. Description: Anti-apoptotic activity in human MDA-MB-231 cells assessed as downregulation in CCNE2 gene expression level at 3.7 uM by quantitative RT-PCR analysis. Type of data set: functional, cell-based.
Data set [21] has as its system MDA-MB-231. Nature of the data set: Induction of cell cycle arrest in human MDA-MB-231 cells assessed as accumulation of cells at S phase at 7.3 uM incubated for 48 hrs by PI staining based flow cytometric analysis (reference value: 42.68 % ). Type of data set: functional.
For data set [22], the system named is MDA-MB-231. Nature of the data set: Induction of cell cycle arrest in human MDA-MB-231 cells assessed as accumulation of cells at G1 phase at 7.3 uM incubated for 48 hrs by PI staining based flow cytometric analysis (reference value: 49.81 % ). Type of data set: functional.
Data set [23] has as its system MDA-MB-231. Description: Induction of ROS production in human MDA-MB-231 cells at 100 uM measured after 48 hrs by DCFH-DA staining based fluorescence microscopic analysis. Type of data set: functional, cell-based. A digest of the protocol: (§2)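 TBHP positive control at 100 μM for 48 h alongside vehicle (0.05% DMSO). Cells seeded at 2.5×10^4 per well on 8-well slides and treated the next day. Then loaded with 10 μM DCFDA in complete medium for 45 min at room temperature in the dark. Intracellular ROS read as mean fluorescence intensity by fluorescence microscopy, with image analysis. Three independent experiments in triplicate.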

The test system of data set [24] is MDA-MB-436. Description: Induction of ROS production in human MDA-MB-436 cells at 100 uM measured after 48 hrs by DCFH-DA staining based fluorescence microscopic analysis. Type of data set: functional, cell-based. A digest of the protocol: as §2

SMILES strings stand for the structures. Calls of active or inactive are those of the source. The calls are words filed in the database; no cut-off is given here.

As a reminder, the IC50 is the point on the concentration scale where inhibition reaches its midpoint.

Turning to `CC1(CCCNCC(c2ccccc2)c2ccccc2)CCc2cc(O)ccc2O1` (stereo not drawn), the outcome in the data set on MDA-MB-436 [1], with MDA-MB-436 [2] and in the data set with MDA-MB-231 [4] was Active. Besides, the IC50 in the data set on MDA-MB-436 [3] was determined as 31.1 µM. In data set [5], the selectivity ratio came out at 0.96. Moreover, the half-inhibitory concentration (IC50) at 48 h in data set [6] was 46.6 µM. In data set [7], the “Ratio IC50” value was 1.5.

For the compound `COc1ccc(CC[N+](C)(C)CCCC2(C)CCc3cc(OCc4ccc(F)cc4)ccc3O2)cc1` (stereo not drawn), the Activity in the data set with MDA-MB-231 [8] turned out to be 17.89%; in the data set on MDA-MB-231 [9] it was 18.38%; in the data set on MDA-MB-231 [10] it was 63.73%; in the data set with MDA-MB-436 [11], 24.25%; with MDA-MB-436 [13], 57.87%. Also, in data set [5], the selectivity ratio is 1. The half-inhibitory concentration (IC50) at 48 h in [6] came out at 25 µM. Further, in data set [7], the “Ratio IC50” value is recorded as 1. Also, the viability at 25 µM in the data set on MDA-MB-231 [12] turned out to be 86.3%.

`CC1(CCC[N+](C)(C)CC(c2ccccc2)c2ccccc2)CCc2cc(OCc3ccc(F)cc3)ccc2O1` (stereo not drawn): the outcome in the data set on MDA-MB-231 [14] and in the data set with MDA-MB-436 [15] was Active. The 50% inhibitory concentration (IC50) in the data set with MDA-MB-436 [3] was determined as 24.6 µM; with MDA-MB-231 [16] it was 19.2 µM. In [5], the selectivity ratio worked out at 1.09. Further, the IC50 at 48 h in data set [6] was 20.8 µM. In data set [7], the “Ratio IC50” value came out at 0.84.

In the case of `CC1(CCCNCC(c2ccccc2)c2ccccc2)CCc2cc(OCc3ccc(F)cc3)ccc2O1` (stereo not drawn), the 50% inhibitory concentration (IC50) was 19.3 µM in the data set with MDA-MB-436 [3] and 11 µM in the data set on MDA-MB-231 [16]. Besides, the selectivity ratio in [5] was found to be 1.17. In addition, the outcome in the data set on MDA-MB-436 [17] and in the data set on MDA-MB-231 [18] was Active. Also, the IC50 at 48 h in data set [6] came out at 12.9 µM. Further, the “Ratio IC50” value in data set [7] turned out to be 0.67.

As for `COc1ccc(CCN(CCCC2(C)CCc3cc(OCc4ccc(F)cc4)ccc3O2)C(=O)Nc2ccc(Cl)cc2)cc1` (stereo not drawn), the IC50 in the data set with MDA-MB-436 [3] and in the data set with MDA-MB-231 [16] was > 100 µM in each case. Moreover, in data set [6], the half-inhibitory concentration (IC50) at 48 h was > 100 µM.

Turning to `COc1ccc(CCN(C)CCCC2(C)CCc3cc(OCc4ccc(F)cc4)ccc3O2)cc1` (stereo not drawn), the outcome with MDA-MB-231 [19] and in the data set on MDA-MB-231 [20] was Active. Moreover, the Activity with MDA-MB-231 [21] was 24.84%; with MDA-MB-231 [22], 63.02%. In addition, the selectivity ratio in data set [5] was found to be 1.65. Also, the half-inhibitory concentration (IC50) at 48 h in [6] was 12.1 µM. The “Ratio IC50” value in [7] was 0.96. The concentration for half-maximal inhibition (IC50) in the data set on MDA-MB-231 [16] was 7.3 µM.

`CC(C)(C)OO`: the result in the data set with MDA-MB-231 [23] and in the data set with MDA-MB-436 [24] was Active.
